The record followed here is ChEMBL document CHEMBL2331356, “Synthesis of gatifloxacin derivatives and their biological activities against Mycobacterium leprae and Mycobacterium tuberculosis” (Bioorg Med Chem, 2013).

In brackets after ≈: the same amount, converted by molar mass. Activity calls are given as the source filed them. The rule behind the calls is not given here.

Assay [1] has as its system Mycobacterium leprae [G89C].
Assay [2] concerns Mycobacterium tuberculosis. As to the kind of experiment: Antimicrobial activity against Mycobacterium tuberculosis H37Rv assessed as drug concentration causing =<1% […] bacterial growth incubated for 21 to 30 days by proportion method. Type of assay: functional. The method in brief:
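H37Rv grown on Löwenstein-Jensen medium; 10³ and 10⁵ CFU spread on 7H11 agar with 10% OADC containing serial twofold compound dilutions. Colonies counted after 21–30 days at 37 °C. […] Compounds dissolved in DMSO or NaOH.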

The subject of assay [3] is Mycobacterium leprae. In words: Inhibition of Mycobacterium leprae wild type DNA gyrase GyrA/GyrB-mediated DNA cleavable complex formation assessed as compound concentration inducing 25% DNA cleavage using relaxed pBR322 DNA substrate incubated for 1 hr at 30 degC by agarose gel electrophoresis.
Assay [4] has as its target DNA gyrase subunit A/DNA gyrase subunit B (Mycobacterium tuberculosis (strain ATCC 25618 / H37Rv), UniProt P9WG45+P9WG47). As to the kind of experiment: Inhibition of Mycobacterium tuberculosis DNA gyrase GyrA/GyrB assessed as reduction of enzyme supercoiling activity using relaxed pBR322 DNA substrate incubated for 1 hr at 37 degC by ethidium bromide based gel electrophoresis.

The subject of assay [5] is Mycobacterium leprae. As to the kind of experiment: Inhibition of Mycobacterium leprae DNA gyrase GyrA/GyrB assessed as reduction of enzyme supercoiling activity using relaxed pBR322 DNA substrate incubated for 2 hrs at 30 degC by ethidium bromide based gel electrophoresis.
Assay [6] relates to Mycobacterium leprae [A91V]. As to the kind of experiment: Inhibition of Mycobacterium leprae […] DNA gyrase GyrA/GyrB A91V mutant-mediated DNA cleavable complex formation assessed as compound concentration inducing 25% DNA cleavage using relaxed pBR322 DNA substrate incubated for 1 hr at 30 degC by agarose gel electrophoresis.

Regarding `CCCCNC(=O)OCC1CN(c2c(F)cc3c(=O)c(C(=O)O)cn(C4CC4)c3c2OC)CCN1` (stereo not drawn), the CC25 entry in assay [1] was “inactive”. The minimum inhibitory concentration (MIC) in assay [2] was determined as 8 µg/mL (≈ 16.3 µM). Moreover, in the assay with Mycobacterium leprae [3], the CC25 was 10 µg/mL (≈ 20.4 µM). The IC50 in assay [4] is 34.7 µM; with Mycobacterium leprae [5], 10 µg/mL (≈ 20.4 µM).
On to `CCN(CC)C(=O)OCC1CN(c2c(F)cc3c(=O)c(C(=O)O)cn(C4CC4)c3c2OC)CCN1` (stereo not drawn), for which the CC25 result in assay [1] was “inactive”. For the same molecule, in assay [2], the MIC came out at 32 µg/mL (≈ 65.2 µM). Further, the CC25 in the assay with Mycobacterium leprae [3] worked out at 60 µg/mL (≈ 122 µM). The IC50 was 102 µM in assay [4] and 20 µg/mL (≈ 40.8 µM) in the assay with Mycobacterium leprae [5].
For the molecule `CCOC(=O)C1CN(c2cc3c(cc2F)c(=O)c(C(=O)O)cn3C2CC2)CCN1` (stereo not drawn), the CC25 result in assay [1] is “inactive”. The MIC in assay [2] amounted to 4 µg/mL (≈ 9.92 µM). Moreover, in the assay with Mycobacterium leprae [3], the CC25 was determined as 20 µg/mL (≈ 49.6 µM). Further, the half-maximal inhibitory concentration (IC50) in assay [4] is 66.9 µM; in the assay on Mycobacterium leprae [5], 20 µg/mL (≈ 49.6 µM).
Take `CCN(CC)C(=O)OCC1CN(c2cc3c(cc2F)c(=O)c(C(=O)O)cn3C2CC2)CCN1` (stereo not drawn): the CC25 result in assay [6] and in assay [1] was “inactive” throughout. For the same molecule, the MIC in assay [2] was 128 µg/mL (≈ 278 µM). The CC25 in the assay on Mycobacterium leprae [3] was over 240 µg/mL. The IC50 is 575 µM in assay [4] and 118 µg/mL (≈ 256 µM) in the assay on Mycobacterium leprae [5].
For the molecule `CCN1CCN(c2cc3c(cc2F)c(=O)c(C(=O)O)cn3C2CC2)CC1C(=O)O` (stereo not drawn), the CC25 entry in assay [6] and in assay [1] was “inactive” each time. Further, the minimum inhibitory concentration (MIC) in assay [2] came out at 32 µg/mL (≈ 79.3 µM). Besides, in the assay with Mycobacterium leprae [3], the CC25 was over 240 µg/mL. In addition, the IC50 in assay [4] was 119 µM; in the assay with Mycobacterium leprae [5], 35 µg/mL (≈ 86.8 µM).
Consider `O=C(O)c1cn(C2CC2)c2cc(N3CCNCC3)c(F)cc2c1=O` [CIPROFLOXACIN], for which the CC25 entry in assay [1] is “inactive”. In addition, the MIC in assay [2] was 0.5 µg/mL (≈ 1.51 µM). Moreover, the IC50 in the assay on Mycobacterium leprae [5] was 2 µg/mL (≈ 6.04 µM).
Take `CCN1CCN(c2c(F)cc3c(=O)c(C(=O)O)cn(C4CC4)c3c2OC)CC1C(=O)O` (stereo not drawn): in assay [1], the CC25 entry is “inactive”. Further, the MIC in assay [2] stood at 32 µg/mL (≈ 73.8 µM). For the same molecule, the CC25 with Mycobacterium leprae [3] was over 240 µg/mL. Moreover, the IC50 in assay [4] is 201 µM; in the assay with Mycobacterium leprae [5], 55 µg/mL (≈ 127 µM).
For the molecule `COc1c(N2CCNC(C)C2)c(F)cc2c(=O)c(C(=O)O)cn(C3CC3)c12` (stereo not drawn) [GATIFLOXACIN], in assay [1], the CC25 result is “inactive”. For the same molecule, the MIC in assay [2] was determined as 0.125 µg/mL (≈ 0.333 µM). Further, the CC25 in the assay with Mycobacterium leprae [3] is 1 µg/mL (≈ 2.66 µM). The IC50 was 7.99 µM in assay [4] and 3 µg/mL (≈ 7.99 µM) in the assay with Mycobacterium leprae [5].
As to `CCOC(=O)C1CN(c2c(F)cc3c(=O)c(C(=O)O)cn(C4CC4)c3c2OC)CCN1` (stereo not drawn), the CC25 result in assay [1] is “inactive”. Moreover, the MIC in assay [2] is over 32 µg/mL. In addition, in the assay with Mycobacterium leprae [3], the CC25 was found to be 80 µg/mL (≈ 185 µM). The IC50 in assay [4] was 48.5 µM; in the assay on Mycobacterium leprae [5], 17 µg/mL (≈ 39.2 µM).
For the molecule `COc1c(N2CCNC(C(=O)O)C2)c(F)cc2c(=O)c(C(=O)O)cn(C3CC3)c12` (stereo not drawn), in assay [1], the CC25 entry was “inactive”. Moreover, in assay [2], the MIC turned out to be 16 µg/mL (≈ 39.5 µM). Further, in the assay on Mycobacterium leprae [3], the CC25 was 27 µg/mL (≈ 66.6 µM). In addition, the IC50 in assay [4] was 39.5 µM; with Mycobacterium leprae [5], 20 µg/mL (≈ 49.3 µM).
On to `COc1c(N2C[C@@H]3CCCN[C@@H]3C2)c(F)cc2c(=O)c(C(=O)O)cn(C3CC3)c12` [MOXIFLOXACIN], for which, in assay [1], the CC25 entry is “inactive”. In addition, the minimum inhibitory concentration (MIC) in assay [2] stood at 0.5 µg/mL (≈ 1.25 µM).
As to `O=C(O)c1cn(C2CC2)c2cc(N3CCNC(C(=O)O)C3)c(F)cc2c1=O` (stereo not drawn), the CC25 entry in assay [1] is “inactive”. Further, the MIC in assay [2] was found to be 32 µg/mL (≈ 85.3 µM). Moreover, the CC25 in the assay on Mycobacterium leprae [3] turned out to be 30 µg/mL (≈ 79.9 µM). Further, the IC50 is 53.3 µM in assay [4] and 30 µg/mL (≈ 79.9 µM) with Mycobacterium leprae [5].
Consider `CCCCNC(=O)OCC1CN(c2cc3c(cc2F)c(=O)c(C(=O)O)cn3C2CC2)CCN1` (stereo not drawn), for which the CC25 result in assay [6] and in assay [1] was “inactive” in each case. In addition, the MIC in assay [2] worked out at 16 µg/mL (≈ 34.7 µM). The CC25 in the assay on Mycobacterium leprae [3] was determined as 30 µg/mL (≈ 65.1 µM). Also, the values for the IC50 (in assay [4]; in the assay on Mycobacterium leprae [5]) were 65.1 µM and 22 µg/mL (≈ 47.8 µM), respectively.
Regarding `CC1COc2c(N3CCN(C)CC3)c(F)cc3c(=O)c(C(=O)O)cn1c23` (stereo not drawn) [OFLOXACIN], the CC25 entry in assay [1] was “inactive”. The MIC in assay [2] is 1 µg/mL (≈ 2.77 µM). Further, the CC25 with Mycobacterium leprae [3] was 10 µg/mL (≈ 27.7 µM). The IC50 in assay [4] was 16.6 µM; in the assay with Mycobacterium leprae [5] it was 8 µg/mL (≈ 22.1 µM).

One may read the MIC as the lowest concentration that inhibits growth of the organism. Usually IC50 stands for the point on the concentration scale where inhibition reaches its midpoint.
